According to ChEMBL document CHEMBL1938286, “A concise synthesis of viscolin, and its anti-inflammatory effects through the suppression of iNOS, COX-2, ERK phosphorylation and proinflammatory cytokines expressions” (Eur J Med Chem, 2012):
Converted amounts (≈) assume the structure as drawn. The source made the active and inactive calls. The rule behind the calls is not given here.

Columns and labels:
Mus musculus [1] = assay: Down regulation of COX-2 protein expression in carrageenan-stimulated ICR mouse at 8 mg/kg, ip measured after 5 hrs by Western blot analysis; assay type: functional; details: route intraperitoneal
Summary of the method: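 Male ICR mice (18–25 g, n = 6 per group) received intraplantar carrageenan. Paw tissue was taken 5 h after carrageenan. Lysates were made in RIPA buffer and 30 µg protein run on SDS-PAGE/PVDF immunoblot with ECL detection. Band intensities were quantified relative to the carrageenan-alone group across three independent experiments.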

RAW264.7 [2] = assay: Antiinflammatory activity in LPS-stimulated mouse RAW264.7 cells assessed as inhibition of COX-2 protein expression after 24 hrs by Western blot analysis; assay type: functional, cell-based
Mus musculus [3] = assay: Antioxidant activity in carrageenan-stimulated ICR mouse assessed as increase in GPx activity at 2 mg/kg, ip measured after 5 hrs; assay type: functional; details: route intraperitoneal
Summary of the method: (§1)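 Male ICR mice (n = 6 per group) received the drug 30 min before intraplantar carrageenan, and paw tissue was taken at the 5th hr. Total SOD was measured by inhibition of cytochrome c reduction, CAT by Aebi's method, and cytosolic GPx by Paglia–Valentine. Activities are in U/mg protein, given as mean ± SEM.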

[4] = Antiinflammatory activity in human neutrophils assessed as inhibition of fMLP/CB-induced elastase release; assay type: functional, cell-based; details: Neutrophil
RAW264.7 [5] = assay: Down regulation of COX-2 protein expression in LPS-stimulated mouse RAW264.7 cells at 20 uM after 24 hrs by Western blot analysis; assay type: functional
Summary of the method: (§2)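 RAW 264.7 cells were pretreated with test agent for 1 h, then stimulated with 100 ng/mL LPS for 24 h. Lysates were made in RIPA buffer and 30 µg protein resolved by SDS-PAGE, blotted to PVDF and blocked with 1% BSA. Primary antibody ran overnight at 4 °C, HRP secondary 1 h at 37 °C. Detection was by ECL, with band intensity expressed relative to control.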

Mus musculus [6] = assay: Antiinflammatory activity in ICR mouse assessed as inhibition of carrageenan-induced hind paw edema at 8 mg/kg, ip measured after 5 hrs; assay type: functional, organism-based; design: dose 8 mg/kg
RAW264.7 [7] = assay: Antiinflammatory activity in mouse RAW264.7 cells assessed as inhibition of LPS-induced TNFalpha production at 10 uM administered 1 hr before LPS challenge measured after 24 hrs by ELISA
Mus musculus [8] = assay: Antiinflammatory activity in ICR mouse assessed as decrease in carrageenan-induced inflammatory response at 8 mg/kg, ip measured after 5 hrs; assay type: functional, organism-based; design: dose 8 mg/kg
Summary of the method: (§3)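 Male ICR mice were dosed 30 min before intraplantar carrageenan, and paw biopsies were taken 5 h later. Tissue was fixed in Dietric solution for 1 week at room temperature, dehydrated in graded ethanol and paraffin-embedded. 7-thickness sections were stained with hematoxylin–eosin or Van Gieson and examined by light microscopy.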

Mus musculus [9] = assay: Antioxidant activity in carrageenan-stimulated ICR mouse assessed as increase in SOD activity at 4 mg/kg, ip measured after 5 hrs; assay type: functional; details: route intraperitoneal; summary of the method: as §1
RAW264.7 [10] = assay: Cytotoxicity against mouse RAW264.7 cells after 24 hrs by MTT assay; assay type: cell-based; details: raw264.7, 24 h
Summary of the method: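 RAW 264.7 cells (2 × 10⁵, DMEM + 10% FBS, grown 1 day to near confluence) exposed to test agent with 100 ng/mL LPS for 24 h. After two DPBS washes, 0.5 mg/mL MTT was added for 2 h at 37 °C. Formazan was dissolved in DMSO for 30 min and absorbance read at 570 nm.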

RAW264.7 [11] = assay: Antiinflammatory activity in mouse RAW264.7 cells assessed as inhibition of LPS-induced PGE2 production at 20 uM administered 1 hr before LPS challenge measured after 24 hrs by ELISA
RAW264.7 [12] = assay: Antiinflammatory activity in mouse RAW264.7 cells assessed as inhibition of LPS-induced NO production at 10 uM administered 1 hr before LPS challenge measured after 24 hrs by Griess method; assay type: functional, cell-based
RAW264.7 [13] = assay: Inhibition of JNK phosphorylation in LPS-stimulated mouse RAW264.7 cells at 5 to 20 uM after 30 mins by Western blot analysis; assay type: cell-based
Summary of the method: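 RAW 264.7 cells were pretreated with test agent, then stimulated with LPS for 30 min. Phospho-ERK, phospho-JNK and phospho-p38 were assessed by Western blot: RIPA lysates, 30 µg protein, SDS-PAGE, PVDF, primary antibody overnight at 4 °C, HRP secondary and ECL detection.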

Mus musculus [14] = assay: Antioxidant activity in carrageenan-stimulated ICR mouse assessed as increase in SOD activity at 2 mg/kg, ip measured after 5 hrs; assay type: functional; details: route intraperitoneal; summary of the method: as §1
Mus musculus [15] = assay: Antiinflammatory activity in ICR mouse assessed as decrease in carrageenan-induced serum TNFalpha level at 4 mg/kg, ip; assay type: functional, organism-based; design: dose 4 mg/kg
Summary of the method: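 Male ICR mice (18–25 g, n = 6 per group). Carrageenan was injected intraplantar into the paw, with drug given 30 min beforehand. Serum was collected at the 5th hr. Nitrite was measured colorimetrically by Griess reaction, and TNF-α by commercial ELISA. Data are mean ± SEM.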

Mus musculus [16] = assay: Antiinflammatory activity in ICR mouse assessed as decrease in carrageenan-induced MDA level at 8 mg/kg, ip measured after 5 hrs; assay type: functional, organism-based; design: dose 8 mg/kg
Summary of the method: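 Male ICR mice (n = 6 per group) were dosed 30 min before intraplantar carrageenan. MDA in the edematous paw tissue was determined at the 5th hr after carrageenan.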

Mus musculus [17] = assay: Antiinflammatory activity in carrageenan-stimulated ICR mouse assessed as decrease in neutrophil number at 8 mg/kg, ip measured after 5 hrs; assay type: functional, organism-based; design: dose 8 mg/kg; summary of the method: as §3
Mus musculus [18] = assay: Antioxidant activity in carrageenan-stimulated ICR mouse assessed as increase in CAT activity at 2 mg/kg, ip measured after 5 hrs; assay type: functional; details: route intraperitoneal; summary of the method: as §1
RAW264.7 [19] = assay: Antiinflammatory activity in mouse RAW264.7 cells assessed as inhibition of LPS-induced TNFalpha production at 5 uM administered 1 hr before LPS challenge measured after 24 hrs by ELISA
Mus musculus [20] = assay: Antioxidant activity in carrageenan-stimulated ICR mouse assessed as increase in SOD activity at 8 mg/kg, ip measured after 5 hrs; assay type: functional; details: route intraperitoneal; summary of the method: as §1
[21] = Antioxidant activity in human neutrophils assessed as inhibition of fMLP/CB-induced superoxide anion generation; assay type: functional, cell-based; details: Neutrophil
RAW264.7 [22] = assay: Down regulation of iNOS protein expression in LPS-stimulated mouse RAW264.7 cells at 20 uM after 24 hrs by Western blot analysis; assay type: functional; summary of the method: as §2
Mus musculus [23] = assay: Antiinflammatory activity in carrageenan-stimulated ICR mouse assessed as vascular localization of inflammatory cells at 8 mg/kg, ip measured after 5 hrs; assay type: functional, organism-based; design: dose 8 mg/kg; summary of the method: as §3
RAW264.7 [24] = assay: Antiinflammatory activity in mouse RAW264.7 cells assessed as inhibition of LPS-induced NO production at 5 uM administered 1 hr before LPS challenge measured after 24 hrs by Griess method; assay type: functional, cell-based
RAW264.7 [25] = assay: Antiinflammatory activity in mouse RAW264.7 cells assessed as inhibition of LPS-induced NO production at 20 uM administered 1 hr before LPS challenge measured after 24 hrs by Griess method; assay type: functional, cell-based
Mus musculus [26] = assay: Antioxidant activity in carrageenan-stimulated ICR mouse assessed as increase in GPx activity at 8 mg/kg, ip measured after 5 hrs; assay type: functional; details: route intraperitoneal; summary of the method: as §1

In the case of COc1cc(CCCc2c(OC)cc(O)c(OC)c2OC)ccc1O [VISCOLIN], the Activity (Mus musculus [1]) is reported as 76.2%, the Activity (RAW264.7 [2]) is reported as “Dose-dependent effect” and the Activity (Mus musculus [3]) is reported as 8.64 U/mg. For the same compound, the IC50 [4] was 4.93 µg/mL (≈ 14.2 µM), the Activity (RAW264.7 [5]) was 70.6% and the Activity (Mus musculus [6]) was “Active”. For the same compound, the Activity (RAW264.7 [7]) was “Active”, the Activity (Mus musculus [8]) was “Active” and the Activity (Mus musculus [9]) was 3.46 U/mg. The Activity (RAW264.7 [10]) was “Non-toxic”, the Activity (RAW264.7 [11]) was “Active” and the Activity (RAW264.7 [12]) was “Active”. The inhibition (RAW264.7 [13]) was “inactive”, the Activity (Mus musculus [14]) was 2.45 U/mg and the Activity (Mus musculus [15]) was “Active”. The Activity (Mus musculus [16]) was “Active”, the Activity (Mus musculus [17]) was “Active” and the Activity (Mus musculus [18]) was 3.92 U/mg. For the same compound, the Activity (RAW264.7 [19]) was “Active”, the Activity (Mus musculus [20]) was 4.08 U/mg and the IC50 [21] was 0.58 µg/mL (≈ 1.66 µM). For the same compound, the Activity (RAW264.7 [22]) was 83.8%, the Activity (Mus musculus [23]) was “Active” and the Activity (RAW264.7 [24]) was “Active”. The Activity (RAW264.7 [25]) was “Active” and the Activity (Mus musculus [26]) was 11.54 U/mg.
